In ChEMBL document CHEMBL4765263, “Design, synthesis, biological evaluation of 6-(2-amino-1H-benzo[d]imidazole-6-yl)quinazolin-4(3H)-one derivatives as novel anticancer agents with Aurora kinase inhibition” (Eur J Med Chem, 2020) one finds IC50 and solubility data, which are given here for 20 molecules.

SMILES strings stand for the structures.

The test system of one data set is MDA-MB-231. Briefly: Cytotoxicity against human MDA-MB-231 cells assessed as reduction in cell viability incubated for 72 hrs by MTT assay. The data set is classed as functional, cell-based. The note with it: MDA-MB-231, 72 h. The method, boiled down:
(§1)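 MTT viability assay. Cells kept in DMEM with 10% FBS at 37 °C and 5% CO2. Seeded at 5×10^3 cells per well and exposed to a range of compound concentrations from 20 mM DMSO stocks. IC50 is the mean of triplicate measurements.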
(Tetrazolium assays rely on reduction of a dye to a coloured formazan, in cell work by metabolically active cells.)

The test system of another data set is PC-3. As to the kind of experiment: Cytotoxicity against human PC-3 cells assessed as reduction in cell viability incubated for 72 hrs by MTT assay. In kind it is functional, cell-based. The note with it: PC-3, 72 h. The method, boiled down:
as §1

A further data set deals with SH-SY5Y. As to the kind of experiment: Cytotoxicity against human SH-SY5Y cells assessed as reduction in cell viability incubated for 72 hrs by MTT assay. In kind it is functional, cell-based. The method, boiled down:
as §1

Data set [1] in a line: Solubility of compound in water. In kind it is physicochemical. The note with it: buffer.
The target in the next data set is T1, Aurora kinase A (Homo sapiens, UniProt O14965).
T1 sequence (O14965 whole entry): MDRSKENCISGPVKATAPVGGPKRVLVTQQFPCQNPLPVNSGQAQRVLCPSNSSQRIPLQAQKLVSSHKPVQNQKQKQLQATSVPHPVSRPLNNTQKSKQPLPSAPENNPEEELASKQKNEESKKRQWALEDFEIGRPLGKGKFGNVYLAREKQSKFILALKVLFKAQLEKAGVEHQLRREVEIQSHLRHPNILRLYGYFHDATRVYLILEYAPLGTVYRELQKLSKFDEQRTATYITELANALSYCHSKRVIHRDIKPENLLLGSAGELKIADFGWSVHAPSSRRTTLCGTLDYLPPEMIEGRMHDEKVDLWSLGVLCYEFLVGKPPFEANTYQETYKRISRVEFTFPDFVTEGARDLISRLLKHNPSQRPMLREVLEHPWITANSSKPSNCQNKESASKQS
Briefly: Inhibition of Aurora A (unknown origin) incubated for 1 hrs by HTRF assay. In general terms: Time-resolved FRET reads energy transfer from a long-lived donor to a nearby acceptor.

Another data set has as its target Aurora kinase B (Homo sapiens, UniProt Q96GD4). As to the kind of experiment: Inhibition of Aurora B (unknown origin) incubated for 1 hrs by HTRF assay.

Chain of Aurora kinase B (Q96GD4 whole entry): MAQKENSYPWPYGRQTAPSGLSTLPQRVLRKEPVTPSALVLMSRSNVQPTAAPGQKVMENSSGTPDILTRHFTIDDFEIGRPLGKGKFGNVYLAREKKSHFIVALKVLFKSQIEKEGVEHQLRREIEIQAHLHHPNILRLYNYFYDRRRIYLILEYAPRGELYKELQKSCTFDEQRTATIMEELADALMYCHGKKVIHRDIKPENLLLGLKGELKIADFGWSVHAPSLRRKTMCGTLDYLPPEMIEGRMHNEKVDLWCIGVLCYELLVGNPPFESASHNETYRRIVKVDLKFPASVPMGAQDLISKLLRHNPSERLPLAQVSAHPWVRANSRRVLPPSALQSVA

By IC50 is commonly meant the concentration at which inhibition is half-maximal. Turning to `CCC(=O)Nc1nc2ccc(-c3ccc4nc(CN5CCOCC5)n(C)c(=O)c4c3)cc2[nH]1`, the IC50 was 0.94 µM with MDA-MB-231, 1.65 µM with PC-3 and 1.08 µM with SH-SY5Y.

As for `CCS(=O)(=O)Nc1nc2ccc(-c3ccc4ncn(CC(=O)N5CCOCC5)c(=O)c4c3)cc2[nH]1`, the IC50 with MDA-MB-231, with PC-3 and in the data set with SH-SY5Y was > 20 µM each time.

For the molecule `CCC(=O)Nc1nc2ccc(-c3ccc4ncn(CCN5CCCCC5)c(=O)c4c3)cc2[nH]1`, the IC50 with MDA-MB-231 amounted to 1.23 µM; with PC-3, 6.57 µM; in the data set on SH-SY5Y it was 4.02 µM.

Consider `O=C(Nc1nc2ccc(-c3ccc4ncn(CCN5CCOCC5)c(=O)c4c3)cc2[nH]1)c1ccccc1`, for which the IC50 with MDA-MB-231, with PC-3 and with SH-SY5Y was > 20 µM throughout.

For the molecule `O=C(Nc1nc2ccc(-c3ccc4ncn(CCN5CCOCC5)c(=O)c4c3)cc2[nH]1)C1CC1`, the IC50 was found to be 1.61 µM with MDA-MB-231, 11.2 µM in the data set on PC-3 and 7.33 µM in the data set on SH-SY5Y.

On to `CCC(=O)Nc1nc2ccc(-c3ccc4ncn(C)c(=O)c4c3)cc2[nH]1`, for which the figures for the half-inhibitory concentration (IC50) in the data set on MDA-MB-231, in the data set with PC-3 and with SH-SY5Y were 13.5 µM, > 20 µM and 18.1 µM, respectively.

With `CCC(=O)Nc1nc2ccc(-c3ccc4ncn(CC(=O)N5CCOCC5)c(=O)c4c3)cc2[nH]1`, the 50% inhibitory concentration (IC50) in the data set with MDA-MB-231, in the data set with PC-3 and with SH-SY5Y was > 20 µM each time.

Take `CCC(=O)Nc1nc2ccc(-c3ccc4ncn(CCc5c[nH]c6ccccc56)c(=O)c4c3)cc2[nH]1`: the IC50 in the data set with MDA-MB-231 worked out at 0.55 µM; with PC-3 it was 1.67 µM; in the data set on SH-SY5Y, 1.23 µM; at Aurora kinase A, 0.0271 µM; at Aurora kinase B, 0.33 µM. In addition, the solubility entry in data set [1] is “Insoluble”.

As for `Cc1cc(Nc2cc(N3CCN(C)CC3)nc(/C=C/c3ccccc3)n2)n[nH]1` [ENMD-2076], the IC50 in the data set with MDA-MB-231 amounted to 0.48 µM; with PC-3 it was 0.67 µM.

As for `CN(C)C(=O)Nc1nc2ccc(-c3ccc4ncn(CCN5CCOCC5)c(=O)c4c3)cc2[nH]1`, the IC50 with MDA-MB-231 is 4.85 µM; in the data set on PC-3 it was 6.45 µM; with SH-SY5Y it was 3.92 µM. Also, in data set [1], the solubility result is on record as “Soluble”.

As for `CCCCn1cnc2ccc(-c3ccc4nc(NC(=O)CC)[nH]c4c3)cc2c1=O`, the IC50 with MDA-MB-231, with PC-3 and in the data set with SH-SY5Y was > 20 µM each time.

Regarding `O=C(Nc1nc2ccc(-c3ccc4ncn(CCN5CCOCC5)c(=O)c4c3)cc2[nH]1)N1CCOCC1`, the IC50 in the data set on MDA-MB-231, with PC-3 and in the data set with SH-SY5Y was > 20 µM each time.

Consider `CCCCC(=O)Nc1nc2ccc(-c3ccc4ncn(CCN5CCOCC5)c(=O)c4c3)cc2[nH]1`, for which the IC50 in the data set with MDA-MB-231 was 3.85 µM; in the data set with PC-3, 6.54 µM; in the data set with SH-SY5Y it was 4.19 µM.

For the molecule `COC(=O)Nc1nc2ccc(-c3ccc4ncn(CCN5CCOCC5)c(=O)c4c3)cc2[nH]1`, the IC50 in the data set with MDA-MB-231, in the data set on PC-3 and with SH-SY5Y was > 20 µM each time. Besides, the solubility result in data set [1] was “Soluble”.

As to `CCC(=O)Nc1nc2ccc(-c3ccc4ncn(CCCN5CCOCC5)c(=O)c4c3)cc2[nH]1`, the IC50 in the data set on MDA-MB-231 is 1.22 µM; with PC-3, 3.21 µM; with SH-SY5Y it was 1.68 µM.

Take `CCN(CC)C(=O)Nc1nc2ccc(-c3ccc4ncn(CCN5CCOCC5)c(=O)c4c3)cc2[nH]1`: the half-maximal inhibitory concentration (IC50) in the data set on MDA-MB-231 is 1.76 µM; in the data set on PC-3 it was 8.13 µM; in the data set on SH-SY5Y it was 2.52 µM. Also, the solubility result in data set [1] was “Soluble”.

For `CCS(=O)(=O)Nc1nc2ccc(-c3ccc4ncn(C)c(=O)c4c3)cc2[nH]1`, the IC50 with MDA-MB-231, in the data set with PC-3 and with SH-SY5Y was > 20 µM throughout.

As to `CCS(=O)(=O)Nc1nc2ccc(-c3ccc4ncn(CCN5CCOCC5)c(=O)c4c3)cc2[nH]1`, the IC50 in the data set on MDA-MB-231, in the data set with PC-3 and with SH-SY5Y was > 20 µM in each case.

For the molecule `CCC(=O)Nc1nc2ccc(-c3ccc4nc(CN5CCN(C(=O)CC)CC5)n(C)c(=O)c4c3)cc2[nH]1`, the values for the IC50 in the data set with MDA-MB-231, with PC-3 and in the data set with SH-SY5Y were > 20 µM, > 20 µM and 5.49 µM, respectively.

As to `O=C(Nc1nc2ccc(-c3ccc4ncn(CCN5CCOCC5)c(=O)c4c3)cc2[nH]1)C1CCCCC1`, the IC50 was determined as 10.2 µM in the data set with MDA-MB-231, 16.5 µM in the data set on PC-3 and 14.2 µM with SH-SY5Y.
